Bioassay records deposited in PubChem BioAssay by several laboratories.
NPY-Y1 PAM-ag: human NPY-Y1 potentiation or agonism, primary screen. actives 0.37% (n = 220,000). activation, % at 3.6 µM. P25929. NPY-Y1 expressing cells, potentiator/agonist activation; in the data active = activation above about 33%, passing the limit was not always enough;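 note: cells stimulated with NPY at EC10 then isoproterenol at EC100; 0% = low agonist plus stimulus and 100% = saturating agonist plus stimulus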
Target sequence (P25929 whole entry, looked up): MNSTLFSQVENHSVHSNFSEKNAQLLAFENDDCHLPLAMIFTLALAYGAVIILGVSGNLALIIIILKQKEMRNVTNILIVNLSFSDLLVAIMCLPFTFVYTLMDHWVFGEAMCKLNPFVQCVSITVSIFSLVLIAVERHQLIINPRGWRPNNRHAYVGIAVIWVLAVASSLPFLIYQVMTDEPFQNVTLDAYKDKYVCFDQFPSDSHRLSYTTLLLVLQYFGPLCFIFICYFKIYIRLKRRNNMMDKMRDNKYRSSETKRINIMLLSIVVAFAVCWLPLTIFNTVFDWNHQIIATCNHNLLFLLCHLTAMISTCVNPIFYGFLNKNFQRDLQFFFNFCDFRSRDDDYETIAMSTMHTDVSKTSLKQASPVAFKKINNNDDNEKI
EP2 antag: blocks the human prostaglandin E2 receptor EP2; P43116; C6 glioma cells expressing human EP2, cAMP TR-FRET; cells stimulated with saturating PGE2; inhibition, % at 25 µM; actives 0.52% (n = 260,000); AID 1422;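 active = percent inhibition above 40 after rounding to a whole number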;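 note: rat C6 glioma host cells with rolipram phosphodiesterase inhibitor present; the protocol text gives 20 µM as final concentration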
NPY-Y2 antag: NPY-Y2 (human) receptor antagonism; P49146; NPY-Y2 expressing cells, antagonist mode; inhibition, % at 2.7 µM; actives 0.99% (n = 140,000);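 note: 0% = vehicle with agonist challenge and 100% = reference antagonist with challenge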
EP2 mod: modulates human prostaglandin E2 receptor EP2 signaling; AID 940; EP2-expressing cells, cAMP HTRF FRET, PGE2 co-stimulation; induction, % at 25 µM; P43116; actives 0.83% (n = 260,000);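 active = compounds whose cAMP rise, as percent of the full-agonist control response, exceeds 60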;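 note: rat C6 glioma line stably carrying human EP2 under a CMV promoter; the protocol text gives 20 µM as final concentration; 100% = response of wells given 1 µM PGE2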
NPY Y1 blocker: antagonists of human neuropeptide Y receptor Y1 | P25929 | HEK293-CNG Y1 cells, membrane potential fluorescence; NPY at EC95, then isoproterenol | inhibition, % at 3.6 µM | actives 1% (n = 200,000);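 active = inhibition above the campaign mean inhibition of all tested compounds plus 3 SD, cut at about 20% in these data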;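 note: 0% = DMSO wells given NPY plus isoproterenol and 100% = isoproterenol alone without NPY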
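System: HEK293 cells with Y1 receptor plus CNG channel / Probe or stimulus: NPY 25 nM then isoproterenol 1 µM plus Ro 20-1724 25 µM / Compound: one concentration, 3.6 µM, in 0.4% DMSO / Schedule: compound incubation 1 h at room temperature, readout 45 min post-stimulation / Measured by: membrane potential fluorescence / Read-out: % inhibition of NPY effect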
NPY2 pot ag: potentiates or activates human NPY-Y2 receptor; AID 1359; actives 0.45% (n = 220,000); cells expressing NPY-Y2, potentiator/agonist read-out; P49146; activation, % at 3.6 µM; in the data active = activation above about 27%;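 note: cells stimulated with NPY near EC25 plus isoproterenol at EC100; 0% = vehicle plus submaximal agonist and 100% = vehicle plus saturating agonist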
NPY1 antag conf: confirmation of human neuropeptide Y receptor Y1 antagonists | shares compounds with NPY Y1 blocker | HEK293-CNG NPY-Y1, membrane potential fluorescence, cAMP; NPY challenge against isoproterenol-raised cAMP | inhibition, % at 3.6 µM | actives 21% (n = 1,200) | AID 1254; in the data active = inhibition above about 20%;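 note: 0% = vehicle with agonist plus stimulus and 100% = stimulus alone without agonist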
NPY-Y2 antag ct: human NPY-Y2 antagonism in NPY-Y1 counter-screen; shares compounds with NPY Y1 blocker; HEK293 NPY-Y2 CNG membrane potential fluorescence; cells given NPY, then isoproterenol; inhibition, % at 3.6 µM; actives 28% (n = 1,200);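 note: 0% = DMSO with agonist challenge and 100% = reference antagonist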
Starred values were filed as active, the others as inactive; . = no result shown. A selection: hits, their analogues and other compounds. The true share with any hit is near 2.8%. Cut-off read from the data, not from the text of the source, unless noted: active = inhibition above about 17%; inactive = the rest.

SMILES	NPY-Y1 PAM-ag	EP2 antag	NPY-Y2 antag	EP2 mod	NPY Y1 blocker	NPY2 pot ag	NPY1 antag conf	NPY-Y2 antag ct
Fc1ccc(C2CCCCN2Cc2nc(CC3CC3)no2)cc1 (configuration not stated)	8	-2	.	17	1	6	.	.
COc1ccc(-n2ncc3c(=O)n(CC(=O)N(C4CCCCC4)C4CCCCC4)cnc32)cc1	.	7	.	-52	.	.	.	.
Cc1ccc(-c2ccc(C(=O)O)[nH]2)cc1	-39	2	11	-4	28*	-43	7	8
OCC1(CCCc2ccccc2)CCN(C2CCSCC2)CC1	-14	10	.	5	25*	-28	10	12
OC(COc1c(F)cc(Br)cc1F)CN1CCN(c2ccc(F)cc2)CC1 (configuration not stated)	-23	.	7	-39	20*	2	4	9
Cc1cc(C(=O)OCCN2C(=O)c3ccccc3C2=O)c2ccccc2n1	1	12	5	8	24*	-4	1	5
Cc1ccc(-c2nnn(CC(=O)N(c3cccc(F)c3)C(C(=O)NC(C)(C)C)c3cccs3)n2)o1 (configuration not stated)	.	6	.	-2	.	.	.	.
OC1CCCN(Cc2ccc3ccc4cccc5ccc2c3c45)C1 (configuration not stated)	-35	9	11	-72	25*	-18	10	17*
Cc1nc2c(c(=O)[nH]1)CCN(Cc1cn(C(C)C)c3ccccc13)C2	.	10	.	-42	.	.	.	.
CCc1nc(SCC(=O)Nc2cccc(NC(C)=O)c2)c2c(C)c(C)sc2n1	.	30	.	20	.	.	.	.
O=C(Nc1cc(S(=O)(=O)N2CCCCC2)ccc1O)c1ccccc1NS(=O)(=O)c1ccc(F)cc1	18	4	-1	20	3	20	.	.
CCOC(=O)c1cnc2ccc(OC)cc2c1Nc1ccc2c(c1)OCCO2	-33	23	9	33	39*	-14	13	8
CCOc1ccccc1/C=C(\NC(=O)c1ccccc1)C(=O)NCCC(=O)O	-12	10	6	3	8	12	.	.
CCC(c1nnnn1C(C)(C)C)N1CCN(C2CCCC2)CC1 (configuration not stated)	-5	14	4	9	1	2	.	.
CCOc1cccc(CNc2ccc(O)cc2)c1OCc1ccc(Cl)cc1Cl	-11	.	-1	14	6	-4	.	.
O=C(Nc1ncc(Cc2ccc(SC(F)F)cc2)s1)c1ccccc1	-15	.	8	-29	21*	4	4	16
CN(C)Cc1cc(CCNC(=O)c2ccc(Cl)cc2)ccc1O	-11	12	2	13	22*	5	-1	2
CCN1CCN(S(=O)(=O)c2ccc(OCC(=O)OC)c(C)c2)CC1	.	10	.	-4	.	.	.	.
COc1ccc(C(=O)C2CCCN(Cc3cccn3-c3ccc(Cl)cn3)C2)c(OC)c1 (configuration not stated)	-26	7	.	-72	50*	7	29*	31*
N#Cc1c(-c2ccccc2)cc(-c2ccccc2)nc1SCC(=O)NCC(=O)O	4	11	.	-13	.	-4	.	.
COc1cccc(C2(NC(=O)CCn3ccnc3-c3ccccc3)CCCC2)c1	.	6	.	-48	.	.	.	.
CN(CCOC(=O)c1cccc(F)c1)Cc1ccccc1	-2	11	3	15	26*	-2	1	3
CCc1ccc2[nH]c(=O)c(CN(C(=O)Nc3ccccc3OC)C3CCCC3)cc2c1	.	8	.	-4	.	.	.	.
CCN(c1cccc(C(F)(F)F)c1)S(=O)(=O)c1ccc2c(c1)CCN2C(=O)C1CC1	-50	18	14	34	24*	-8	14	13
Cc1ccc(S(=O)(=O)Cn2nnnc2C(C(C)C)N2CCSCC2)cc1 (configuration not stated)	14	3	0	17	21*	3	0	2
SMILES	NPY-Y1 PAM-ag	EP2 antag	NPY-Y2 antag	EP2 mod	NPY Y1 blocker	NPY2 pot ag	NPY1 antag conf	NPY-Y2 antag ct
CCOC(=O)c1c(C)n(-c2ccc(C)cc2)c2ccc(OCC(O)CN3CCN(C)CC3)cc12 (configuration not stated)	-57	4	.	29	47*	-47	25*	47*
Cc1noc(C)c1CCC(=O)NC1CC2(CCCC2)Oc2ccccc21 (configuration not stated)	.	.	.	1	.	.	.	.
O=c1oc2ccccc2cc1-c1nc(-c2cccs2)cs1	-28	8	13	61*	30*	-2	11	8
Cc1ccc(Cc2cnc(N3C(=N)SC(C)C3=O)s2)cc1 (configuration not stated)	-26	11	.	30	26*	-35	12	12
O=C1N(Cc2cccc(Cl)c2)C[C@@H]2C[C@@H](c3ccco3)N3CCC[C@@]123	3	8	.	6	22*	-15	12	6
Cc1cc(C)cc(OCc2nnc(SCC(=O)N3CCN(c4ccccc4)CC3)o2)c1	-22	7	6	17	21*	-9	13	17
COc1cccc(OC)c1NC(=O)C1CCCN1C(=O)Nc1ccc(F)cc1 (configuration not stated)	.	6	.	13	.	.	.	.
COc1ccc(C(=O)Nc2ccc(Cl)cc2C(=O)NCc2ccco2)cc1OC	-160	6	16	41	25*	-156	25*	24*
CCOC(=O)C1(Cc2ccccc2)CCN(Cc2cc(OC)c3c(c2)OCO3)CC1	-1	9	.	56	25*	-8	7	10
CCSc1nnc(COc2ccc(Br)cc2)n1Cc1ccccc1	.	4	.	43	.	.	.	.
O=C(O)CSc1nc(-c2ccccc2)nc2c1oc1ccccc12	10	2	9	3	23*	-13	5	7
O=C(c1ccc(Cl)cc1[N+](=O)[O-])N(Cc1ccccc1)Cc1ccccc1	11	8	3	42	-1	-1	.	.
CCc1[nH]nc2c1C(c1cccc(OC(=O)N3CCOCC3)c1)C(C#N)=C(N)O2 (configuration not stated)	-2	8	5	31	11	4	.	.
CC(C)OC(=O)Cn1c(=O)sc2ccccc21	20	5	0	18	0	5	.	.
Cc1ccc(-c2cc(C(F)(F)F)n3ncc(C(=O)O)c3n2)cc1	-2	5	2	15	21*	-10	2	3
Cc1cc(Cl)c(OCCOCCN2CCCC(C)C2)c(Br)c1 (configuration not stated)	-23	5	.	-13	23*	-28	5	11
